Test results taken from ChEMBL document CHEMBL2029339, “Acylthiourea, acylurea, and acylguanidine derivatives with potent hedgehog inhibiting activity” (J Med Chem, 2012).
Activity calls are given as the source filed them. No cut-off for these calls is given here.

How the values were obtained:
[1] = Antiproliferative activity against SAG-induced rat cerebellar granule cell precursors by [3H]-thymidine incorporation assay; type: functional
Summary of the method: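 Primary rat cerebellar granule cell precursors stimulated with SAG (0.01 μM) together with increasing concentrations of test compound. Proliferation read as [3H]-thymidine incorporation, expressed as % of maximal SAG response. Quadruplicates, n = 3–10 independent experiments. IC50 and Hill coefficient obtained by curve fitting.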

Rattus norvegicus = species on record: Rattus norvegicus; assay: Antiproliferative activity against rat cerebellar granule cell precursors at 1 uM by [3H]-thymidine incorporation assay; type: functional
[2] = Ratio of cyclopamine IC50 to compound IC50 for inhibition of SAG-induced rat cerebellar granule cell precursors by [3H]-thymidine incorporation assay; type: functional
[3] = Ratio of Cur61414 IC50 to compound IC50 for inhibition of SAG-induced rat cerebellar granule cell precursors by [3H]-thymidine incorporation assay; type: functional
Protein smoothened = Protein smoothened (Homo sapiens, UniProt Q99835); assay: Displacement of BODIPY-labelled cyclopamine from human Smo receptor expressed in HEK293 cells after 2 hrs by fluorescence microscopy; type: cell-based
Chain of Protein smoothened (Q99835 whole entry): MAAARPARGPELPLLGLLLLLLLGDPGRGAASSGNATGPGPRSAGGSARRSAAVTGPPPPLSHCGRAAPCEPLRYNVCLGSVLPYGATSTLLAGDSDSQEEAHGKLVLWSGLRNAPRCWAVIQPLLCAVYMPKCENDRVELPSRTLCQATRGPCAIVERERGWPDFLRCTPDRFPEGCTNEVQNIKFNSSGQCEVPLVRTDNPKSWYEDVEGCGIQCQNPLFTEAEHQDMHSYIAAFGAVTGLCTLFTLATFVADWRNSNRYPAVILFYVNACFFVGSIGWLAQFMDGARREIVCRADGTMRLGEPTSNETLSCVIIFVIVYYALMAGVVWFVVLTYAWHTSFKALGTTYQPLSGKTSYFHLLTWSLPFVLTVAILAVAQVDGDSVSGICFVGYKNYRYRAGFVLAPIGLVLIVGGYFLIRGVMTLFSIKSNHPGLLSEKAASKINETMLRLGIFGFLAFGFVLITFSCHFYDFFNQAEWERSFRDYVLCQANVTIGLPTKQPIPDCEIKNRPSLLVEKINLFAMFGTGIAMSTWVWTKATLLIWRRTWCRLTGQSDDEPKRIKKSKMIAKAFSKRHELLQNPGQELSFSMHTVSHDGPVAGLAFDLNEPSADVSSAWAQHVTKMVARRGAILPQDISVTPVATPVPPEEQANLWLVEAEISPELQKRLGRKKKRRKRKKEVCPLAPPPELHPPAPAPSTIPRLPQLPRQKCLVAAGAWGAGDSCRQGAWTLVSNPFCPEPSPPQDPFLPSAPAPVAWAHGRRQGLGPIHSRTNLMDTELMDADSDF
Summary of the method: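 HEK293 cells stably expressing human Smo, grown on poly-D-lysine coverslips and fixed in 4% paraformaldehyde. BODIPY fluorescence above the no-probe background, normalized to DAPI nuclear area in 3–4 fields per coverslip, given as % of probe-alone signal.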

[4] = biological target: Smoothened (Mus musculus) (UniProt P56726); assay: Inhibition of Smo-mediated Hh signaling in mouse Shh-light2 cells by luciferase reporter gene assay
Chain of Smoothened (Mus musculus) (P56726 whole entry, looked up): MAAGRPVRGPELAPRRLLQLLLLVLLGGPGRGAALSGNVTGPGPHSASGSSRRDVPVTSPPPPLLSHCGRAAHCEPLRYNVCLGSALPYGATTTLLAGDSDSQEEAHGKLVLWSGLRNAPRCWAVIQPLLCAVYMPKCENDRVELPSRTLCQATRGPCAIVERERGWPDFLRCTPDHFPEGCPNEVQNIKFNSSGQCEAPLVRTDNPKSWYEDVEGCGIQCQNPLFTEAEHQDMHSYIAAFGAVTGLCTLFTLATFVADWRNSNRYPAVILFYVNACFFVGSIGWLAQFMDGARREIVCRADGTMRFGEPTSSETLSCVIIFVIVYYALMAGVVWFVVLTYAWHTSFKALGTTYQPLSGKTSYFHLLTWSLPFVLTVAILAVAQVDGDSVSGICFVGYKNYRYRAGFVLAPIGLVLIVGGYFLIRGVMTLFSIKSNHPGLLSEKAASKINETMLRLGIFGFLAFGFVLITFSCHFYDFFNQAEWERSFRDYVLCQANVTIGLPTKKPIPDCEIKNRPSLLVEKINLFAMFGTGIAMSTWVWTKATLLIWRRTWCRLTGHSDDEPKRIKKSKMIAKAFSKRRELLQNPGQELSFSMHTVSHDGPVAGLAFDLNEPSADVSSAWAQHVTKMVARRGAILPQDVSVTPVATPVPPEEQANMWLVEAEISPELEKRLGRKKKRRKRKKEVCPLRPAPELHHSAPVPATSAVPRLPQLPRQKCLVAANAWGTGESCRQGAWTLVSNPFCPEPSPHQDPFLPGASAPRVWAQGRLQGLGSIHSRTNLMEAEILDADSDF

[5] = biological target: Smoothened (Mus musculus) (UniProt P56726); assay: Inhibition of Smo-mediated Hh signaling in mouse Shh-light2 cells at 3 uM by luciferase reporter gene assay; details: Shh Light II
[6] = biological target: Smoothened (Mus musculus) (UniProt P56726); assay: Inhibition of Smo-mediated Hh signaling in mouse Shh-light2 cells at 0.3 uM by luciferase reporter gene assay; details: Shh Light II
C3H 10T1/2 [7] = assay: Inhibition of SAG-induced differentiation of mouse mesenchymal pluripotent C3H10T1/2 cells to alkaline phosphatase positive oeseoblasts after 6 days; details: C3H 10T1/2, 6 days
C3H 10T1/2 [8] = assay: Inhibition of SAG-induced differentiation of mouse mesenchymal pluripotent C3H10T1/2 cells to alkaline phosphatase positive oeseoblasts at 10 uM after 6 days; details: C3H 10T1/2, 6 days
[9] = biological target: Smoothened (Mus musculus) (UniProt P56726); assay: Antagonist activity at Smo receptor

| Structure (SMILES) | IC50 [1] | Activity (Rattus norvegicus) | Ratio IC50 [2] | Ratio IC50 [3] | IC50 (Protein smoothened) | IC50 [4] | inhibition [5] | inhibition [6] | IC50 (C3H 10T1/2 [7]) | inhibition at 10 µM (C3H 10T1/2 [8]) | IC50 [9] |
| --- | --- | --- | --- | --- | --- | --- | --- | --- | --- | --- | --- |
| COc1cc(C(=O)NC(=S)Nc2ccc(C)c(NC(=O)c3ccc(-c4ccccc4)cc3)c2)cc(OC)c1OC | 0.009 µM | inactive | 20 | 20 | 0.063 µM | 0.041 µM | 98% | 98% | 0.06 µM | 100% |  |
| COc1cc(C(=O)NC(=N)Nc2cccc(-c3cc4ccccc4[nH]3)c2)cc(OC)c1OC |  |  |  |  |  | 0.07 µM |  |  | 0.18 µM |  |  |
| COc1cccc(CN(C(=O)CC(C)(C)C)[C@H]2C[C@@H](C(=O)N3CCNCC3)N(Cc3ccc4c(c3)OCO4)C2)c1 | 0.095 µM |  |  |  |  | 0.14 µM |  |  | 0.3 µM |  |  |
| COc1cc(C(=O)NC(=O)Nc2ccc(C)c(NC(=O)c3ccc(-c4ccccc4)cc3)c2)cc(OC)c1OC | 0.006 µM | inactive | 20 | 20 | 0.024 µM | 0.013 µM | 99% | 96% | 0.025 µM | 101% |  |
| COc1cc(C(=O)NC(=N)Nc2ccc(Cl)c(NC(=O)c3ccccc3)c2)cc(OC)c1OC |  |  |  |  |  | 0.37 µM |  |  | 0.37 µM |  |  |
| COc1cc(C(=O)NC(=S)Nc2cccc(-c3cc4ccccc4[nH]3)c2)cc(OC)c1OC |  |  |  |  |  | 0.18 µM | 90% |  | 0.28 µM | 102% |  |
| COc1cc(C(=O)NC(=N)Nc2ccc(Cl)c(C(=O)Nc3ccccc3)c2)cc(OC)c1OC |  |  |  |  |  | 0.16 µM |  |  | 0.44 µM |  |  |
| COc1cc(C(=O)NC(=N)Nc2ccc(C)c(NC(=O)c3ccc(-c4ccc(F)cc4)cc3)c2)cc(OC)c1OC |  |  |  |  |  | 0.014 µM |  |  | 0.011 µM |  |  |
| COc1cc(C(=O)NC(=S)Nc2cccc(-c3cn4ccccc4n3)c2)cc(OC)c1OC |  |  |  |  |  | 0.82 µM | 93% |  | 0.55 µM | 94% |  |
| COc1cc(C(=O)NC(=S)Nc2cccc(NC(=O)c3ccccc3)c2)cc(OC)c1OC | 0.338 µM | inactive |  |  | 0.3 µM | 0.65 µM | 96% | 15% | 0.9 µM | 96% | 0.65 µM |
| COc1cc(C(=O)NC(=S)Nc2cccc(-c3cn4ccsc4n3)c2)cc(OC)c1OC |  |  |  |  |  | 1.1 µM | 92% |  |  | 98% |  |
| COc1cc(C(=O)NC(=N)Nc2ccc(C)c(C(=O)Nc3ccccc3)c2)cc(OC)c1OC |  |  |  |  |  | 0.19 µM |  |  | 0.2 µM |  |  |
| COc1cc(C(=O)NC(=S)Nc2ccc(Cl)c(C(=O)Nc3ccccc3)c2)cc(OC)c1OC |  |  |  |  |  | 0.52 µM | 95% | 11% | 1.5 µM | 96% |  |
| COc1cc(C(=O)NC(=N)Nc2cccc(NC(=O)c3ccc(N4CCOCC4)cc3)c2)cc(OC)c1OC |  |  |  |  |  | 0.22 µM |  |  | 0.2 µM |  |  |
| COc1cc(C(=O)NC(=N)Nc2cccc(-n3ccc4ccccc43)c2)cc(OC)c1OC |  |  |  |  |  | 0.9 µM |  |  | 0.39 µM |  |  |
| COc1cc(C(=O)NC(=N)Nc2cccc(NC(=O)c3ccc(-c4ccc(F)cc4)cc3)c2)cc(OC)c1OC |  |  |  |  |  | 0.033 µM |  |  | 0.03 µM |  |  |

| Structure (SMILES) | IC50 [1] | Activity (Rattus norvegicus) | Ratio IC50 [2] | Ratio IC50 [3] | IC50 (Protein smoothened) | IC50 [4] | inhibition [5] | inhibition [6] | IC50 (C3H 10T1/2 [7]) | inhibition at 10 µM (C3H 10T1/2 [8]) | IC50 [9] |
| --- | --- | --- | --- | --- | --- | --- | --- | --- | --- | --- | --- |
| COc1cc(C(=O)NC(=O)Nc2ccc(Cl)c(NC(=O)c3ccc(-c4ccccc4)cc3)c2)cc(OC)c1OC |  |  |  |  |  | 0.08 µM | 98% | 95% | 0.1 µM | 72% |  |
| COc1cc(C(=O)NC(=O)Nc2cccc(NC(=O)c3ccccc3)c2)cc(OC)c1OC | 0.106 µM | inactive |  |  | 0.107 µM | 0.16 µM | 96% | 76% | 0.13 µM | 101% | 0.16 µM |
| COc1cc(C(=O)NC(=S)Nc2cccc(NC(=O)c3ccc(-c4ccccc4)cc3)c2)cc(OC)c1OC |  |  |  |  |  | 0.09 µM | 89% |  | 0.08 µM | 62% |  |
| COc1cc(C(=O)NC(=S)Nc2ccc(C)c(NC(=O)c3ccc(-c4ccc(F)cc4)cc3)c2)cc(OC)c1OC |  |  |  |  |  | 0.029 µM | 97% | 96% | 0.03 µM | 86% |  |
| COc1cc(C(=O)NC(=S)Nc2ccc(Cl)c(NC(=O)c3ccccc3)c2)cc(OC)c1OC |  |  |  |  |  | 0.19 µM | 89% | 69% | 0.99 µM | 96% |  |
| COc1cc(C(=O)NC(=S)Nc2ccc(C)c(C(=O)Nc3ccccc3)c2)cc(OC)c1OC |  |  |  |  |  | 1.8 µM | 89% | 13% | 2.5 µM | 99% |  |
| COc1cc(C(=O)NC(=S)Nc2ccc(Cl)c(NC(=O)c3ccc(-c4ccccc4)cc3)c2)cc(OC)c1OC |  |  |  |  |  | 0.13 µM | 99% | 85% | 0.38 µM | 101% |  |
| COc1cc(C(=O)NC(=N)Nc2cccc(NC(=O)c3ccccc3)c2)cc(OC)c1OC |  |  |  |  |  | 0.29 µM |  |  | 0.43 µM |  | 0.29 µM |
| CC1=C2C[C@H]3[C@@H](CC=C4C[C@@H](O)CC[C@@]43C)[C@@H]2CC[C@]12O[C@@H]1C[C@H](C)CN[C@H]1[C@H]2C [CYCLOPAMINE] | 0.1 µM |  |  |  |  |  |  |  | 0.62 µM | 98% |  |
| COc1cc(C(=O)NC(=S)Nc2cccc(NC(=O)c3ccc(-c4ccc(F)cc4)cc3)c2)cc(OC)c1OC |  |  |  |  |  | 0.1 µM | 97% |  | 0.14 µM | 95% |  |
| COc1cc(C(=O)NC(=N)Nc2ccc(Cl)c(NC(=O)c3ccc(-c4ccccc4)cc3)c2)cc(OC)c1OC |  |  |  |  |  | 0.07 µM |  |  | 0.13 µM |  |  |
| COc1cc(C(=O)NC(=N)Nc2ccc(C)c(NC(=O)c3ccc(-c4ccccc4)cc3)c2)cc(OC)c1OC | 0.006 µM | inactive | 20 | 20 | 0.005 µM | 0.015 µM |  |  | 0.011 µM |  |  |
| COc1cc(C(=O)NC(=N)Nc2ccc(C)c(NC(=O)c3cccc(-c4ccccc4)c3)c2)cc(OC)c1OC |  |  |  |  |  | 0.11 µM |  |  | 0.26 µM |  |  |
| COc1cc(C(=O)NC(=O)Nc2cccc(NC(=O)c3cc4ccccc4[nH]3)c2)cc(OC)c1OC |  |  |  |  |  | 0.11 µM | 90% | 85% | 0.22 µM | 97% |  |
| CS(=O)(=O)c1ccc(C(=O)Nc2ccc(Cl)c(-c3ccccn3)c2)c(Cl)c1 [VISMODEGIB] | 0.004 µM |  |  |  |  |  |  |  | 0.011 µM | 99% |  |
